Diaphorase act: compounds boosting diaphorase resazurin reduction – biochemical, uHTS, resorufin fluorescence, counter-screen for diaphorase-coupled primary assays, primary screen | Diaphorase/resazurin coupled assay, 16 min; hits give high values; 1 = vehicle wells, 0 = NADH-free wells | activation factor at 20 µM | actives 0.005% (n = 190,000) | AID 1229, 2008;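 active means diaphorase activity raised at least twofold by the compound at 20 µM; inactive means activation factor below 2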
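Assay system: bacterial diaphorase enzyme (C. kluyveri) / Input: enzyme 0.07 U/mL final / Medium: 50 mM HEPES pH 7.4 with 4.542 mM MgCl2, 0.005% Tween 20 / Doses: single compound dose of 20 µM, 1% DMSO final / Incubation: 16 min enzyme reaction, ambient temperature / Signal: fluorescence, excitation 544 nm and emission 590 nm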
L major viab: Leishmania major promastigote growth inhibition, primary screen | Leishmania major promastigotes, resazurin fluorescence viability | inhibition, % at 10 µM | actives 9% (n = 200,000); in the data active means inhibition above about 50%;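 further: promastigotes grown with compound for 44 hours at 28 °C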
WT yeast gro inh: growth inhibition of WT strain, primary screen, mitochondrial fusion inhibitor project, WT and mutant strains, chemical genetic | mitochondrial fusion phenotypic screen | inhibition, % at 10 µM | actives 2.1% (n = 190,000); in the data active means inhibition above about 58%; tested in S. cerevisiae
PMI act satM6P: human PMI activators, high substrate, primary screen, biochemical, fluorescence intensity, near-saturating mannose 6-phosphate | activation factor at 20 µM | actives 0.34% (n = 190,000) | AID 1216, 2008 | coupled PMI enzyme assay, resazurin fluorescence, 20 min; hits give high values; 1 = untreated enzyme, 0 = substrate-free blank;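 active means activation factor of 2 or more at 20 µM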
Target sequence (P34949 whole entry, looked up): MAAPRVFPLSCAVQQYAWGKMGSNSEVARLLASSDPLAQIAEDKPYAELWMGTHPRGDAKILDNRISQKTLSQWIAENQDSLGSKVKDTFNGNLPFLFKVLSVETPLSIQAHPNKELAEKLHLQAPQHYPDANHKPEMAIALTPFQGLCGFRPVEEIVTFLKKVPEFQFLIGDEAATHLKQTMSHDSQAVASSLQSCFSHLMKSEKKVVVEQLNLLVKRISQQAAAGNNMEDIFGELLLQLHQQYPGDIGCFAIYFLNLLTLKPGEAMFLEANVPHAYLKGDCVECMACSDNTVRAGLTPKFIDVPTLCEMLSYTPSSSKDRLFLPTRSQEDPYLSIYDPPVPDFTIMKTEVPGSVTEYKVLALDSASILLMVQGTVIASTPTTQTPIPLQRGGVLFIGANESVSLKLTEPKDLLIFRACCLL
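assay system = human phosphomannose isomerase with PGI, G6PDH, diaphorase coupling enzymes | quantity = 15 ng/mL PMI | incubation = enzyme reaction with compound 20 min at room temperature | medium = HEPES pH 7.4 buffer with MgCl2 and Tween-20 | compound dosing = one concentration, 20 µM, in 1% DMSO | measured by = Diaphorase-driven resazurin-to-resorufin fluorescence, excitation 544, emission 590 nm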
PMI activator: activators of human PMI, primary screen, biochemical, fluorescence intensity, near-Km mannose 6-phosphate. activation factor at 20 µM. actives 0.005% (n = 190,000). Mannose-6-phosphate isomerase (Homo sapiens), P34949. AID 1214, 2008. purified human PMI, coupled resazurin fluorescence, 20 min; hits give high values; 1 = vehicle control, 0 substrate-free wells;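 active means activation factor of 2 or more at 20 µM, relative to plate controls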
A number is an active result; 0 = inactive; - = no result shown. Most compounds without a hit are left out; they make up all but 10% or so of the library.

SMILES	Diaphorase act	L major viab	WT yeast gro inh	PMI act satM6P	PMI activator
Cc1ccc(NC(=O)CN(C)Cc2nc3c(Br)cc(Br)cc3c(=O)[nH]2)cc1	0	0	0	0	0
Cc1ccc(C(C#N)c2ccc3c(C(F)(F)F)cc(C(F)(F)F)nc3n2)cc1 (centres undefined)	0	0	69.4	0	0
CCc1cc2c(COC(=O)c3c(C)noc3C)cc(=O)oc2cc1O	0	86	0	0	0
Cc1cc(Nc2cccc([N+](=O)[O-])c2)c2ccccc2n1	0	0	0	0	0
Cn1c(=O)c2c(nc(NCCCN3CCOCC3)n2Cc2ccc(Cl)cc2)n(C)c1=O	0	57.7	-	0	0
O=S(=O)(c1ccccc1)n1c(C(O)c2ccccn2)cc2ccccc21 (centres undefined)	0	0	0	0	0
CCOC(=O)C(NC(=O)NCc1ccccc1OC)(OCC)C(F)(F)F (centres undefined)	0	0	0	0	0
CC1CCN(C(=O)CSc2nnc(-c3cc4ccccc4cc3O)n2Cc2ccco2)CC1	0	0	-	0	0
COc1ccc([N+](=O)[O-])cc1NC(=O)Cc1ccc(C)cc1	0	57.8	0	0	0
Cc1c(C(=O)c2ccccc2)c(=O)n(C)c(=O)n1C	0	0	0	0	0
COc1ccc(S(=O)(=O)N(CC(=O)N/N=C/c2cccs2)c2cc(C)cc(C)c2)cc1OC	0	0	0	0	0
COc1ccc(CCNc2nc(N3CCOCC3)nc(N3CCOCC3)n2)cc1OC	0	0	0	0	0
Cc1ccc(NC(=O)CCN2CCN(C/C=C/c3ccccc3)CC2)cc1	0	94	0	0	0
Cc1cccc(CCN=c2c([N+](=O)[O-])nn(-c3ccccc3)n2O)c1	0	62	0	0	0
Cc1nn(C)c(C(=O)N2CCOCC2)c1Cl	0	0	0	0	0
COc1ccccc1NS(=O)(=O)c1cccc(NC(=O)Nc2cccc(Cl)c2)c1	0	100	0	0	0
O=C(CN1C(=O)CCC1=O)Nc1nc(-c2ccccn2)cs1	0	0	0	0	0
COc1ccc(N(CC(O)Cn2c3ccccc3c3ccccc32)S(=O)(=O)c2ccccc2)cc1 (centres undefined)	0	0	0	0	0
O=C1c2ccccc2C(=O)c2c1ccc(C(=O)N1CCCCC1)c2NCCO	0	0	0	0	0
C=CCc1c(C)nc(-c2ccccc2)nc1Nc1ccccc1O	0	62	0	0	0
Cc1ccc(-n2cc(CN(C)Cc3nccn3C)c(-c3ccc(F)cc3)n2)cc1	0	79.5	76.4	0	0
COc1cc(/C=C(\C#N)c2nc(-c3cc4ccccc4oc3=O)cs2)ccc1O	0	61.1	0	0	0
COc1ccc(-n2c(=O)c3ccccc3n(Cc3cccc(C)c3)c2=O)cc1OC	0	0	0	0	0
COc1ccc(NC(=O)CCN2CCN(S(=O)(=O)c3cc(Cl)ccc3OC)CC2)cc1	0	82	0	0	0
FC(F)(F)c1ccc(Cl)c(N/N=C/c2ccc(N3CCOCC3)s2)c1	0	98	58	0	0
SMILES	Diaphorase act	L major viab	WT yeast gro inh	PMI act satM6P	PMI activator
Cc1cccc(NC(=O)CN2C(=O)S/C(=C\c3ccc(O)c([N+](=O)[O-])c3)C2=O)c1	0	0	0	0	0
CCN(CC)CC(=O)Nc1cccc2c1C(=O)c1ccccc1C2=O	0	0	0	0	0
Cc1ccc(-c2nn(CC(=O)O)c(=O)c3ccccc23)cc1	0	0	0	0	0
Cc1ccc(NC(=S)Nc2ccc(Cl)c(Cl)c2)c(OC(F)F)c1	0	0	80	0	0
CCc1ccccc1NC(=O)c1ccccc1Sc1ccc([N+](=O)[O-])cc1Cl	0	97	0	0	0
COc1ccccc1NC(=O)CCN1C(=O)c2ccccc2S1(=O)=O	0	0	0	0	0
O=C(Cc1ccccc1)Nc1ccc(C(=O)NCC2COc3ccccc3O2)cc1 (centres undefined)	0	0	0	0	0
Cn1cnnc1SC1c2cccc3cccc(c23)C1NS(=O)(=O)c1ccc(Cl)cc1 (centres undefined)	0	53	0	0	0
CCCCc1ccc(NC(=S)NCc2ccc(OC)cc2)cc1	0	0	72	0	0
CC(=O)Nc1ccc(/C=N/NC(=O)CNC(=O)c2ccccc2)cc1	0	0	0	0	0
Cc1c(Cl)cccc1N=c1c([N+](=O)[O-])nn(-c2ccccc2)n1O	0	0	0	0	0
CCOC(=O)Cc1csc(NC(=O)c2ccc(S(=O)(=O)N3CCOCC3)cc2)n1	0	0	0	0	0
Cc1cccn2c(=O)c3cc(C(=O)NCCN4CCOCC4)c(=N)n(CCc4ccccc4)c3nc12	0	66	0	0	0
Cc1ccc(NC(=O)c2c(Cl)n(C)c3ccccc23)cc1	0	0	0	0	0
CCOC(=O)N1CCC(N2CCCC(C(=O)c3ccccc3OC)C2)CC1 (centres undefined)	0	80	0	0	0
COC(=O)c1ccc(OCCN2CCCCCC2)cc1	0	88	0	0	0
Cc1ccc(CSc2nc3ccccc3c(=O)n2Cc2ccco2)cc1	0	61.6	0	0	0
S=c1[nH]nc(C2CCCCC2)n1/N=C/C(Cl)=C\c1ccccc1	0	0	0	0	0
CCCCOC(=O)c1ccc(NC(=O)COC(=O)CSc2nc(C)cc(C)n2)cc1	0	0	0	0	0
C=C(c1ccc(O)cc1)c1ccc(O)cc1	0	0	0	0	0
O=C(C1=C[C@H](c2ccccc2)C[C@H](OCc2ccc(CO)cc2)O1)N1CCN(Cc2ccc3c(c2)OCO3)CC1	0	0	0	0	0
COc1cccc(C(=O)NC(=S)Nc2nnn(C)n2)c1	0	0	0	0	0
O=C(Cc1ccc(Cl)cc1)Nc1ccc(S(=O)(=O)Nc2cnc3ccccc3n2)cc1	0	0	0	0	0
Cc1cccc(NC(=S)NNC(=O)COc2ccc(Cl)cc2Cl)c1	0	0	63	0	0
O=C(N/N=C\c1cccc(Cl)c1)c1ccc(Cn2cc(Br)c([N+](=O)[O-])n2)o1	0	0	0	0	0
SMILES	Diaphorase act	L major viab	WT yeast gro inh	PMI act satM6P	PMI activator
Clc1ccc(OCCN2CCCCC2)c(Cl)c1	0	99	0	0	0
CN(C)S(=O)(=O)c1cc(NC(=O)CN2CCN(c3ccccc3O)CC2)ccc1Cl	0	0	0	0	0
Cc1cccc(NC(=S)N2CCN(c3cc(C)ccc3C)CC2)c1	0	80	0	0	0
O=C(c1ccc(S(=O)(=O)N2CCCCCC2)cc1)N1CCC(CN2C(=O)c3cccc4cccc(c34)C2=O)CC1	0	80.2	0	0	0
COc1cc(SC)ccc1C(=O)Nc1ncc(C)s1	0	67	0	0	0
CC(C)Oc1cccc(C(=O)NC(=S)Nc2cccc(NC(=O)c3ccccc3Cl)c2)c1	0	86	0	0	0
